ChEMBL document CHEMBL1177641, “Synthesis and anti-hepatitis C virus (HCV) activity of 3'-C-substituted-methyl pyrimidine and purine nucleosides” (Bioorg Med Chem, 2010)

Legend:
[1] = Cytotoxicity against human Huh7 cells after 3 days by WST-1 assay; type: cell-based, Huh-7
Outline: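 Huh-5-2 cells seeded 5 × 10³/well in complete DMEM with G418. Serial compound dilutions in complete DMEM without G418 added 24 h after seeding. Cells proliferated three days at 37 °C, then cell number determined by WST-1 assay.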

Hepatitis C virus = test: Antiviral activity against HCV genotype1 infected in human Huh7 cells assessed as reduction of viral replication by steady-Glo luciferase assay; type: functional, organism-based, Hepacivirus hominis; conditions: genotype 1, Huh-7
Outline: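 Huh-5-2 cells (Huh-7 with subgenomic genotype 1 replicon, luc-ubi-neo) seeded 5 × 10³/well in complete DMEM with 500 µg/mL G418; after 24 h at 37 °C, 5% CO₂, medium refreshed with G418 and compounds added from DMSO stock. Four days at 37 °C, then luciferase read by Steady-Glo. EC50 is the concentration halving replication; three repeats, mean ± SD.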

[2] = Selectivity index, ratio of CC50 for human Huh7 cells to EC50 for HCV genotype1; set-up: species or system Huh-7

Structure (SMILES) | EC50 (Hepatitis C virus) | CC50 at 72 h [1] | Ratio CC50/EC50 [2]
Nc1ccn([C@@H]2O[C@H](CO)[C@](O)(CF)[C@H]2O)c(=O)n1 | – | > 100 µM | –
CNc1ncnc2c1ncn2[C@@H]1O[C@H](CO)[C@](O)(CO)[C@H]1O | 37.8 µM | 58.8 µM | 1.6
CNc1ncnc2c1ncn2[C@@H]1O[C@H](CO)[C@](O)(CN=[N+]=[N-])[C@H]1O | > 100 µM | > 100 µM | –
[N-]=[N+]=NC[C@@]1(O)[C@@H](CO)O[C@@H](n2cnc3c(O)ncnc32)[C@@H]1O | > 100 µM | > 100 µM | –
[N-]=[N+]=NC[C@@]1(O)[C@@H](CO)O[C@@H](n2ccc(N)nc2=O)[C@@H]1O | > 100 µM | > 100 µM | –
CNc1ncnc2c1ncn2[C@@H]1O[C@H](CO)[C@](O)(CF)[C@H]1O | – | > 100 µM | –

Further compounds by falling EC50 (Hepatitis C virus), results first:

EC50 (Hepatitis C virus) | Structure (SMILES) | CC50 at 72 h [1] | Ratio CC50/EC50 [2]
18.6 µM | Nc1ncnc2c1ncn2[C@@H]1O[C@H](CO)[C@](O)(CO)[C@H]1O | 37.3 µM | 2
15.3 µM | Nc1ncnc2c1ncn2[C@@H]1O[C@H](CO)[C@](O)(CF)[C@H]1O | 18.9 µM | 1.2
11.8 µM | [N-]=[N+]=NC[C@@]1(O)[C@@H](CO)O[C@@H](n2cnc3c(N)ncnc32)[C@@H]1O | 12.3 µM | 1
0.3 µM | C[C@@]1(O)[C@H](O)[C@@H](CO)O[C@H]1n1cnc2c(N)ncnc21 | – | –
